Test results as given in ChEMBL document CHEMBL3046951, “Volatile constituents from the leaves of Callicarpa japonica Thunb. and their antibacterial activities” (2004).

Legend:
Type in all cases: functional
Vibrio parahaemolyticus [1] = experiment: Antimicrobial activity against Vibrio parahaemolyticus ATCC 33844 assessed as growth inhibition rate at 0.05 mg/l after 72 hr by spectrophotometry; details: ATCC 33844, 72 h, read-out: GI
Bacillus cereus [2] = experiment: Antimicrobial activity against Bacillus cereus ATCC 11778 assessed as growth inhibition rate at 0.12 mg/l after 72 hr by spectrophotometry; details: ATCC 11778, 72 h, read-out: GI
How it was run: (§1)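 Pure volatile compounds (purity >95%; one at 90%) were tested against B. cereus ATCC 11778. The strain was grown at 30 °C in nutrient broth for 24 h, then subcultured for 18 h. Optical density was read in a Bioscreen C every 24 h for 72 h, with 10% Tween 80 as the control.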

Salmonella typhimurium [3] = experiment: Antimicrobial activity against Salmonella enterica subsp. enterica serovar Typhimurium ATCC 14028 assessed as growth inhibition rate at 0.025 mg/l after 72 hr by spectrophotometry; details: ATCC 14028, 72 h, read-out: GI
How it was run: (§2)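 Salmonella Typhimurium ATCC 14028 grown in nutrient broth at 30 °C, precultured 24 h, then subcultured 1:100 for 18 h before testing. Single volatile compounds (>95% pure) were added. OD was read every 24 h over 72 h in a Bioscreen C, with 10% Tween 80 as the comparison control.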

Staphylococcus aureus [4] = experiment: Antimicrobial activity against Staphylococcus aureus ATCC 25923 assessed as growth inhibition rate at 0.025 mg/l after 72 hr by spectrophotometry; details: ATCC 25923, 72 h, read-out: GI
Salmonella typhimurium [5] = experiment: Antimicrobial activity against Salmonella enterica subsp. enterica serovar Typhimurium ATCC 14028 assessed as growth inhibition rate at 6.8 mg/l after 72 hr by spectrophotometry; details: ATCC 14028, 72 h, read-out: GI; how it was run: as §2
Listeria monocytogenes [6] = experiment: Antimicrobial activity against Listeria monocytogenes ATCC 19111 assessed as growth inhibition rate at 0.025 mg/l after 72 hr by spectrophotometry; details: ATCC 19111, 72 h, read-out: GI
How it was run: (§3)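 L. monocytogenes was grown at 30 °C in tryptic soy broth, subcultured for 18 h, and exposed to pure volatile compounds (>95% purity). Growth was followed by Bioscreen C optical density every 24 h for 72 h against a 10% Tween 80 control.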

Salmonella typhimurium [7] = experiment: Antimicrobial activity against Salmonella enterica subsp. enterica serovar Typhimurium ATCC 14028 assessed as growth inhibition rate at 3.4 mg/l after 72 hr by spectrophotometry; details: ATCC 14028, 72 h, read-out: GI; how it was run: as §2
Salmonella typhimurium [8] = experiment: Antimicrobial activity against Salmonella enterica subsp. enterica serovar Typhimurium ATCC 14028 assessed as growth inhibition rate at 0.68 mg/l after 72 hr by spectrophotometry; details: ATCC 14028, 72 h, read-out: GI; how it was run: as §2
Vibrio parahaemolyticus [9] = experiment: Antimicrobial activity against Vibrio parahaemolyticus ATCC 33844 assessed as growth inhibition rate at 0.12 mg/l after 72 hr by spectrophotometry; details: ATCC 33844, 72 h, read-out: GI
Bacillus cereus [10] = experiment: Antimicrobial activity against Bacillus cereus ATCC 11778 assessed as growth inhibition rate at 0.68 mg/l after 72 hr by spectrophotometry; details: ATCC 11778, 72 h, read-out: GI; how it was run: as §1
Bacillus cereus [11] = experiment: Antimicrobial activity against Bacillus cereus ATCC 11778 assessed as growth inhibition rate at 0.025 mg/l after 72 hr by spectrophotometry; details: ATCC 11778, 72 h, read-out: GI; how it was run: as §1
Escherichia coli [12] = experiment: Antimicrobial activity against Escherichia coli O157:H7 ATCC 43894 assessed as growth inhibition rate at 0.05 mg/l after 72 hr by spectrophotometry; details: O157:H7 ATCC 43894, 72 h, read-out: GI
Escherichia coli [13] = experiment: Antimicrobial activity against Escherichia coli O157:H7 ATCC 43894 assessed as growth inhibition rate at 3.4 mg/l after 72 hr by spectrophotometry; details: O157:H7 ATCC 43894, 72 h, read-out: GI
Listeria monocytogenes [14] = experiment: Antimicrobial activity against Listeria monocytogenes ATCC 19111 assessed as growth inhibition rate at 6.8 mg/l after 72 hr by spectrophotometry; details: ATCC 19111, 72 h, read-out: GI; how it was run: as §3
Staphylococcus aureus [15] = experiment: Antimicrobial activity against Staphylococcus aureus ATCC 25923 assessed as growth inhibition rate at 0.68 mg/l after 72 hr by spectrophotometry; details: ATCC 25923, 72 h, read-out: GI
How it was run: (§4)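 Staphylococcus aureus ATCC 25923 grown at 37 °C in tryptic soy broth, using an 18 h subculture of a 24 h culture. Individual leaf-volatile compounds (>95% purity) were tested. Bioscreen C optical density was recorded every 24 h for 72 h and compared with a 10% Tween 80 control.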

Escherichia coli [16] = experiment: Antimicrobial activity against Escherichia coli O157:H7 ATCC 43894 assessed as growth inhibition rate at 6.8 mg/l after 72 hr by spectrophotometry; details: O157:H7 ATCC 43894, 72 h, read-out: GI
Listeria monocytogenes [17] = experiment: Antimicrobial activity against Listeria monocytogenes ATCC 19111 assessed as growth inhibition rate at 0.12 mg/l after 72 hr by spectrophotometry; details: ATCC 19111, 72 h, read-out: GI; how it was run: as §3
Vibrio parahaemolyticus [18] = experiment: Antimicrobial activity against Vibrio parahaemolyticus ATCC 33844 assessed as growth inhibition rate at 0.68 mg/l after 72 hr by spectrophotometry; details: ATCC 33844, 72 h, read-out: GI
How it was run: (§5)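 Vibrio parahaemolyticus ATCC 33844 grown at 37 °C in tryptic soy broth with 3% (w/v) NaCl, using an 18 h subculture of a 24 h culture. Pure compounds (>95% purity) were tested. Bioscreen C optical density was read every 24 h for 72 h against a 10% Tween 80 control.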

Listeria monocytogenes [19] = experiment: Antimicrobial activity against Listeria monocytogenes ATCC 19111 assessed as growth inhibition rate at 0.68 mg/l after 72 hr by spectrophotometry; details: ATCC 19111, 72 h, read-out: GI; how it was run: as §3
Bacillus cereus [20] = experiment: Antimicrobial activity against Bacillus cereus ATCC 11778 assessed as growth inhibition rate at 0.05 mg/l after 72 hr by spectrophotometry; details: ATCC 11778, 72 h, read-out: GI; how it was run: as §1
Escherichia coli [21] = experiment: Antimicrobial activity against Escherichia coli O157:H7 ATCC 43894 assessed as growth inhibition rate at 0.12 mg/l after 72 hr by spectrophotometry; details: O157:H7 ATCC 43894, 72 h, read-out: GI
Escherichia coli [22] = experiment: Antimicrobial activity against Escherichia coli O157:H7 ATCC 43894 assessed as growth inhibition rate at 0.68 mg/l after 72 hr by spectrophotometry; details: O157:H7 ATCC 43894, 72 h, read-out: GI
Salmonella typhimurium [23] = experiment: Antimicrobial activity against Salmonella enterica subsp. enterica serovar Typhimurium ATCC 14028 assessed as growth inhibition rate at 0.05 mg/l after 72 hr by spectrophotometry; details: ATCC 14028, 72 h, read-out: GI; how it was run: as §2
Staphylococcus aureus [24] = experiment: Antimicrobial activity against Staphylococcus aureus ATCC 25923 assessed as growth inhibition rate at 6.8 mg/l after 72 hr by spectrophotometry; details: ATCC 25923, 72 h, read-out: GI; how it was run: as §4
Staphylococcus aureus [25] = experiment: Antimicrobial activity against Staphylococcus aureus ATCC 25923 assessed as growth inhibition rate at 0.12 mg/l after 72 hr by spectrophotometry; details: ATCC 25923, 72 h, read-out: GI
Vibrio parahaemolyticus [26] = experiment: Antimicrobial activity against Vibrio parahaemolyticus ATCC 33844 assessed as growth inhibition rate at 3.4 mg/l after 72 hr by spectrophotometry; details: ATCC 33844, 72 h, read-out: GI; how it was run: as §5
Salmonella typhimurium [27] = experiment: Antimicrobial activity against Salmonella enterica subsp. enterica serovar Typhimurium ATCC 14028 assessed as growth inhibition rate at 0.12 mg/l after 72 hr by spectrophotometry; details: ATCC 14028, 72 h, read-out: GI; how it was run: as §2
Bacillus cereus [28] = experiment: Antimicrobial activity against Bacillus cereus ATCC 11778 assessed as growth inhibition rate at 6.8 mg/l after 72 hr by spectrophotometry; details: ATCC 11778, 72 h, read-out: GI; how it was run: as §1
Escherichia coli [29] = experiment: Antimicrobial activity against Escherichia coli O157:H7 ATCC 43894 assessed as growth inhibition rate at 0.025 mg/l after 72 hr by spectrophotometry; details: O157:H7 ATCC 43894, 72 h, read-out: GI
Bacillus cereus [30] = experiment: Antimicrobial activity against Bacillus cereus ATCC 11778 assessed as growth inhibition rate at 3.4 mg/l after 72 hr by spectrophotometry; details: ATCC 11778, 72 h, read-out: GI; how it was run: as §1
Listeria monocytogenes [31] = experiment: Antimicrobial activity against Listeria monocytogenes ATCC 19111 assessed as growth inhibition rate at 3.4 mg/l after 72 hr by spectrophotometry; details: ATCC 19111, 72 h, read-out: GI; how it was run: as §3
Listeria monocytogenes [32] = experiment: Antimicrobial activity against Listeria monocytogenes ATCC 19111 assessed as growth inhibition rate at 0.05 mg/l after 72 hr by spectrophotometry; details: ATCC 19111, 72 h, read-out: GI; how it was run: as §3
Vibrio parahaemolyticus [33] = experiment: Antimicrobial activity against Vibrio parahaemolyticus ATCC 33844 assessed as growth inhibition rate at 0.025 mg/l after 72 hr by spectrophotometry; details: ATCC 33844, 72 h, read-out: GI
Vibrio parahaemolyticus [34] = experiment: Antimicrobial activity against Vibrio parahaemolyticus ATCC 33844 assessed as growth inhibition rate at 6.8 mg/l after 72 hr by spectrophotometry; details: ATCC 33844, 72 h, read-out: GI; how it was run: as §5
Staphylococcus aureus [35] = experiment: Antimicrobial activity against Staphylococcus aureus ATCC 25923 assessed as growth inhibition rate at 3.4 mg/l after 72 hr by spectrophotometry; details: ATCC 25923, 72 h, read-out: GI; how it was run: as §4
Staphylococcus aureus [36] = experiment: Antimicrobial activity against Staphylococcus aureus ATCC 25923 assessed as growth inhibition rate at 0.05 mg/l after 72 hr by spectrophotometry; details: ATCC 25923, 72 h, read-out: GI

## C/C=C/C=C/C=O [2,4-HEXADIENAL]
Vibrio parahaemolyticus [1]
  inhibition of growth at 0.05 µg/mL: 5.8%
Bacillus cereus [2]
  inhibition of growth at 0.12 µg/mL: 10.8%
Salmonella typhimurium [3]
  inhibition of growth at 0.025 µg/mL: 13.2%
Staphylococcus aureus [4]
  inhibition of growth at 0.025 µg/mL: 7.8%
Salmonella typhimurium [5]
  inhibition of growth at 6.8 µg/mL: 80.6%
Listeria monocytogenes [6]
  inhibition of growth at 0.025 µg/mL: 3.9%
Salmonella typhimurium [7]
  inhibition of growth at 3.4 µg/mL: 45.1%
Salmonella typhimurium [8]
  inhibition of growth at 0.68 µg/mL: 18.4%
Vibrio parahaemolyticus [9]
  inhibition of growth at 0.12 µg/mL: 10.4%
Bacillus cereus [10]
  inhibition of growth at 0.68 µg/mL: 45.3%
Bacillus cereus [11]
  inhibition of growth at 0.025 µg/mL: 10.3%
Escherichia coli [12]
  inhibition of growth at 0.05 µg/mL: 0.5%
Escherichia coli [13]
  inhibition of growth at 3.4 µg/mL: 12.7%
Listeria monocytogenes [14]
  inhibition of growth at 6.8 µg/mL: 41.4%
Staphylococcus aureus [15]
  inhibition of growth at 0.68 µg/mL: 8.8%
Escherichia coli [16]
  inhibition of growth at 6.8 µg/mL: 20.2%
Listeria monocytogenes [17]
  inhibition of growth at 0.12 µg/mL: 7.5%
Vibrio parahaemolyticus [18]
  inhibition of growth at 0.68 µg/mL: 20.3%
Listeria monocytogenes [19]
  inhibition of growth at 0.68 µg/mL: 9.2%
Bacillus cereus [20]
  inhibition of growth at 0.05 µg/mL: 9.5%
Escherichia coli [21]
  inhibition of growth at 0.12 µg/mL: 2.1%
Escherichia coli [22]
  inhibition of growth at 0.68 µg/mL: 1.9%
Salmonella typhimurium [23]
  inhibition of growth at 0.05 µg/mL: 12.9%
Staphylococcus aureus [24]
  inhibition of growth at 6.8 µg/mL: 90.9%
Staphylococcus aureus [25]
  inhibition of growth at 0.12 µg/mL: 6.9%
Vibrio parahaemolyticus [26]
  inhibition of growth at 3.4 µg/mL: 98.9%
Salmonella typhimurium [27]
  inhibition of growth at 0.12 µg/mL: 12.2%
Bacillus cereus [28]
  inhibition of growth at 6.8 µg/mL: 100%
Escherichia coli [29]
  inhibition of growth at 0.025 µg/mL: 0.3%
Bacillus cereus [30]
  inhibition of growth at 3.4 µg/mL: 67.3%
Listeria monocytogenes [31]
  inhibition of growth at 3.4 µg/mL: 32.4%
Listeria monocytogenes [32]
  inhibition of growth at 0.05 µg/mL: 3.9%
Vibrio parahaemolyticus [33]
  inhibition of growth at 0.025 µg/mL: 6.2%
Vibrio parahaemolyticus [34]
  inhibition of growth at 6.8 µg/mL: 99.1%
Staphylococcus aureus [35]
  inhibition of growth at 3.4 µg/mL: 89.4%
Staphylococcus aureus [36]
  inhibition of growth at 0.05 µg/mL: 5.3%
